In ChEMBL document CHEMBL1148022, “Discovery of new C3aR ligands. Part 2: amino-piperidine derivatives” (Bioorg Med Chem Lett, 2007):
Active and inactive are the calls of the source. No cut-off for these calls is given here.

Legend:
[1] = molecular target: T1, C3a anaphylatoxin chemotactic receptor (Homo sapiens, UniProt Q16581); assay: (§1) Displacement of [125I]C3a from human C3a receptor expressed in HMC1 cells co-expressing aequorin; assay type: cell-based
T1 sequence (Q16581 whole entry): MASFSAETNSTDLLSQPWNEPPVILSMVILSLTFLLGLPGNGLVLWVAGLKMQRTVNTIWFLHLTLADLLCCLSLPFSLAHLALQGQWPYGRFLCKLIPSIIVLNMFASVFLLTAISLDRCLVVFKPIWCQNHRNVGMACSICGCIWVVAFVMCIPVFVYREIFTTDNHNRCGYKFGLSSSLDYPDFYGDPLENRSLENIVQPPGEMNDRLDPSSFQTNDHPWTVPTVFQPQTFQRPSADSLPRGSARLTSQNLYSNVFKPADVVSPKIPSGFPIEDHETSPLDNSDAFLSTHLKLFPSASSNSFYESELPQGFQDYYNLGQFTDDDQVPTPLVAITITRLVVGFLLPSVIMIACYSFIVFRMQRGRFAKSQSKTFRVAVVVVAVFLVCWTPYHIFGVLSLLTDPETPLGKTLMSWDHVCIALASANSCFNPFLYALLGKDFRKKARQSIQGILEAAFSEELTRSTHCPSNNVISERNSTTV
Method in brief: (§2)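 Scintillation proximity assay used wheat germ agglutinin beads and membranes from HMC-1 cells co-expressing Aequorin and human C3aR. Test compound was added at various concentrations with 0.02 nM ¹²⁵I-C3a in 50 mM Tris/2 mM MgCl₂/0.5% BSA. Non-specific binding was defined with 1 nM C3a. Plates were incubated 3 h at rt and read by scintillation counting. Values are means of three experiments.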

[2] = Elimination half life in rat at 1 mg/kg, iv and 1 mg/kg, po; assay type: ADME, organism-based; conditions: in vivo
Method in brief: (§3)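 Male rats received a single oral or iv dose of 1 mg/kg.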

[3] = Oral bioavailability in rat at 1 mg/kg; assay type: ADME, organism-based; conditions: in vivo; method in brief: as §3
[4] = Clearance in rat microsomes; assay type: ADME, Liver, Microsome
[5] = Permeability across Caco-2 cells; assay type: ADME, cell-based; conditions: human, read-out: permeability
Hepatocyte = assay: Clearance in rat hepatocytes; assay type: ADME, cell-based, Liver
[6] = molecular target: T1, C3a anaphylatoxin chemotactic receptor; assay: Agonist activity at human C3a receptor expressed in HMC1 cells co-expressing aequorin; assay type: functional, cell-based
Method in brief: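 They were then diluted fourfold and held 1 h at 37 °C. Compound was injected at 1% DMSO final. Luminescence was recorded for 30 s right after injection. Maximal signal was set with 50 nM C3a.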

[7] = molecular target: T2, C3a anaphylatoxin chemotactic receptor (Homo sapiens) (UniProt Q16581); assay: as §1; assay type: cell-based; method in brief: as §2
T2 sequence (whole entry): T1 sequence (Q16581 whole entry)

[8] = molecular target: T1, C3a anaphylatoxin chemotactic receptor; assay: Antagonist activity at human C3a receptor expressed in HMC1 cells co-expressing aequorin; assay type: functional, cell-based
Method in brief: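 Aequorin/human C3aR HMC-1 cells were loaded with coelenterazine for 2 h. They were then plated and pre-treated with compound dilutions for 1 h at 37 °C, 1% DMSO. C3a agonist was then injected at 5 nM final. Light emission was the read-out.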

| SMILES | IC50 [1] [nM] | half-life [2] [min] | bioavailability [3] [%] | CL [4] [µL/min] | also measured |
| --- | --- | --- | --- | --- | --- |
| O=C(NC1CCN(C(=O)CCc2cccnc2)CC1)C1c2ccccc2Cc2ccccc21 | 79400 |  |  |  |  |
| CC1(C)CCC(C(C(=O)NC2CCN(C(=O)CCc3cccnc3)CC2)c2ccccc2)CC1 (stereo not drawn) | 1000 |  |  |  |  |
| Cc1ccc(C(C(=O)NC2CCN(C(=O)CCc3cccnc3)CC2)C2CCCCC2)cc1 (stereo not drawn) | 794 |  |  |  |  |
| O=C(NC1CCN(C(=O)CCc2cccnc2)CC1)C(c1ccc(Cl)cc1)c1ccc(Cl)cc1 | 20000 | 24 | 0 | 175 | Papp [5]: 6.3 ×10⁻⁶ cm/s |
| O=C(NC1CCN(C(=O)CCc2ccccc2F)CC1)C(c1ccccc1)C1CCCCC1 (stereo not drawn) | 2000 |  |  |  |  |
| Cc1cc(C)cc(C(C(=O)NC2CCN(C(=O)CCc3cccnc3)CC2)C2CCCCC2)c1 (stereo not drawn) | 126 |  |  |  |  |
| Cc1cncc(/C=C/C(=O)N2CCC(NC(=O)C(c3ccccc3)C3CCCCC3)CC2)c1 (stereo not drawn) | 50100 | 18 | 3 | 175 | CL (Hepatocyte): 21 µL/min; Papp [5]: 7.9 ×10⁻⁶ cm/s |
| CC1(C)CC(C(C(=O)NC2CCN(C(=O)CCc3cccnc3)CC2)c2ccccc2)CC(C)(C)C1 (stereo not drawn) | 63100 |  |  |  |  |
| O=C(NC1CCN(C(=O)CCc2cccnc2)CC1)C(c1ccsc1)C1CCCCC1 (stereo not drawn) | 200 |  |  |  |  |
| O=C(NC1CCN(C(=O)/C=C/c2ccccc2F)CC1)C(c1ccccc1)C1CCCCC1 (stereo not drawn) | 12600 |  |  |  |  |
| O=C(NC1CCN(C(=O)CCc2cccnc2)CC1)C(c1ccccc1)C1CCCCC1 (single isomer, unassigned; epimer B) | 316 |  |  |  |  |
| O=C(NC1CCN(C(=O)CCc2cccnc2)CC1)C(c1ccccc1)C1CCC(F)(F)CC1 (stereo not drawn) | 631 | 18 | 2 | 170 | Papp [5]: 16 ×10⁻⁶ cm/s |
| O=C(NC1CCN(C(=O)CCc2cccnc2)CC1)C(CC1CCCCC1)c1ccccc1 (stereo not drawn) | 794 | 42 | 1 | 500 | CL (Hepatocyte): 44 µL/min |
| Cc1cccc(C(C(=O)NC2CCN(C(=O)CCc3cccnc3)CC2)C2CCCCC2)c1 (stereo not drawn) | 79.4 |  |  |  |  |
| O=C(NC1CCN(C(=O)CCc2cccnc2)CC1)C(c1ccccc1)C1CCCCC1 (stereo not drawn) | 794 | 12 | 5 | 500 | CL (Hepatocyte): 33 µL/min; EC50 [6]: 2000 nM; Papp [5]: 12 ×10⁻⁶ cm/s |
| COc1ncccc1CCC(=O)N1CCC(NC(=O)C(c2ccccc2)C2CCCCC2)CC1 (stereo not drawn) | 15800 |  |  |  |  |
| Cc1ccccc1C(C(=O)NC1CCN(C(=O)CCc2cccnc2)CC1)C1CCCCC1 (stereo not drawn) | 2510 |  |  |  |  |
| O=C(NC1CCN(C(=O)CCc2cccnc2)CC1)C(c1ccccc1)C1CCCC1 (stereo not drawn) | 794 |  |  |  |  |

| SMILES | IC50 [1] [nM] | half-life [2] [min] | bioavailability [3] [%] | CL [4] [µL/min] | also measured |
| --- | --- | --- | --- | --- | --- |
| O=C(NC1CCN(C(=O)CCc2cccnc2F)CC1)C(c1ccccc1)C1CCCCC1 (stereo not drawn) | 31.6 |  |  |  | EC50 [6]: 200 nM |
| O=C(NC1CCN(C(=O)CCc2ccc(F)nc2)CC1)C(c1ccccc1)C1CCCCC1 (stereo not drawn) | 1260 | 18 | 0 | 782 | Papp [5]: 19 ×10⁻⁶ cm/s |
| O=C(NC1CCN(C(=O)CCc2cccnc2)CC1)C(c1ccc(Cl)cc1)C1CCCCC1 (stereo not drawn) | 200 | 18 | 0 | 500 | CL (Hepatocyte): 28 µL/min; Papp [5]: 10 ×10⁻⁶ cm/s |
| O=C(NC1CCN(C(=O)CCc2ccccn2)CC1)C1c2cc(Cl)ccc2Oc2ccc(Cl)cc21 |  |  |  |  | Log IC50 [7]: inactive |
| O=C(NC1CCN(C(=O)/C=C/c2cccnc2)CC1)C(c1ccccc1)C1CCCCC1 (stereo not drawn) | 1000 | 18 | 7 | 238 | CL (Hepatocyte): 26 µL/min; Papp [5]: 8.5 ×10⁻⁶ cm/s |
| O=C(NC1CCN(C(=O)CCc2cccnc2)CC1)C(c1ccccc1)C1CC=CC1 (stereo not drawn) | 3160 |  |  |  |  |
| O=C(NC1CCN(C(=O)CCc2ccncc2)CC1)C1c2cc(Cl)ccc2Oc2ccc(Cl)cc21 |  |  |  |  | Log IC50 [7]: inactive |
| O=C(NC1CCN(C(=O)CCc2cccnc2)CC1)C(c1ccc(F)cc1)C1CCCCC1 (stereo not drawn) | 158 |  |  |  |  |
| O=C(NC1CCN(C(=O)CCc2cccnc2)CC1)C(c1cc(F)c(F)c(F)c1)C1CCCCC1 (stereo not drawn) | 100 | 18 | 0 | 609 | CL (Hepatocyte): 17 µL/min; EC50 [6]: 794 nM |
| O=C(NC1CCN(C(=O)CCc2cccnc2)CC1)C(c1ccc2ccccc2c1)C1CCCCC1 (stereo not drawn) | 794 | 30 | 9 | 585 | EC50 [6]: 1580 nM |
| O=C(NC1CCN(C(=O)Cc2cccc(F)c2F)CC1)C(c1ccccc1)C1CCCCC1 (stereo not drawn) | 10000 |  |  |  |  |
| O=C(NC1CCN(C(=O)CCc2cccnc2)CC1)C1c2cc(Cl)ccc2Oc2ccc(Cl)cc21 | 1580 |  |  |  | IC50 [8]: 631 nM |
| O=C(NC1CCN(C(=O)CCc2cccnc2)CC1)/C(=C/C1CCCCC1)c1ccccc1 | 25100 |  |  |  |  |
| O=C(NC1CCN(C(=O)CCc2cccnc2)CC1)C(C1CCCCC1)C1CCCCC1 | 1000 | 12 | 6 | 675 |  |
| O=C(NC1CCN(C(=O)CCc2cccnc2)CC1)C(c1ccc([N+](=O)[O-])cc1)C1CCCCC1 (stereo not drawn) | 316 |  |  |  |  |
| COc1ccc(C(C(=O)NC2CCN(C(=O)CCc3cccnc3)CC2)C2CCCCC2)cc1 (stereo not drawn) | 631 |  |  |  |  |
| O=C(NC1CCN(C(=O)CCc2cccnc2)CC1)C(c1ccccc1)C1CCCCC1 (single isomer, unassigned; epimer A) | 5010 |  |  |  |  |
| O=C(NC1CCN(C(=O)CCc2cccnc2)CC1)C(c1ccccc1)c1ccccc1 | 12600 | 6 | 5 | 500 | CL (Hepatocyte): 21 µL/min; IC50 [8]: 3160 nM; Papp [5]: 8.5 ×10⁻⁶ cm/s |
